Results as given in ChEMBL document CHEMBL1121938, “Hypocholesterolemic and antiaggregatory properties of 2-hydroxytetronic acid redox analogues an their relationship to clofibric acid” (1982).

Assays:
Rattus norvegicus [1] = test: Effect of compound was measured on serum alpha-lipoprotein in male Dawley rats at the dose of 0.4 mmol/kg (day+7).; type: functional, organism-based
Summary of the method: (§1)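 Male Sprague-Dawley rats (180-210 g) fed a high-cholesterol diet for 1 week before and throughout dosing. Groups of n = 6 were dosed orally twice daily for 14 days in 0.25% methylcellulose, with vehicle controls. Rats were fasted 16-18 h before orbital bleeds on days -1, +4, +7 and +10, and by aortic exsanguination on day +14. Serum α-lipoprotein cholesterol was measured by polyanionic precipitation, in mg/dL ± SD.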

Rattus norvegicus [2] = test: Effect of compound was measured on serum total triglycerides in male Dawley rats at the dose of 0.4 mmol/kg (day+10).; type: functional, organism-based
Summary of the method: (§2)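 Serum triglycerides were measured with an enzymatic triglyceride reagent on a bichromatic analyzer. Rats were male Sprague-Dawley (180-210 g) fed a high-cholesterol diet, n = 6 per group, dosed orally twice daily for 14 days in 0.25% methylcellulose or vehicle. They were fasted 16-18 h before blood collection on days -1, +4, +7, +10 (orbital plexus, light ether) and +14 (aorta). Analysis was repeated-measures ANOVA with Duncan's test.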

Rattus norvegicus [3] = test: Effect of compound was measured on serum total cholesterol in male Dawley rats at the dose of 0.4 mmol/kg (day-1).; type: functional, organism-based
Summary of the method: (§3)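 Serum total cholesterol was measured enzymatically on a bichromatic analyzer. Serum was separated after clotting on ice (2000g, 10 min), held at 4 °C and assayed within 48 h. Rats were male Sprague-Dawley on a high-cholesterol diet, n = 6, dosed orally twice daily for 14 days in 0.25% methylcellulose (1.0 mL/100 g). They were fasted 16-18 h before each bleed. Results are in mg/dL ± SD.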

Rattus norvegicus [4] = test: Effect of compound on liver CH levels in male Dawley rats at the dose of 0.4 mmol/kg; type: functional; design: unit: g/100 g wet liver
Summary of the method: (§4)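 Male Sprague-Dawley rats (180-210 g) were kept on a high-cholesterol diet for 1 week before and throughout treatment. Groups of n = 6 received drug in 0.25% methylcellulose orally twice daily for 14 days, or vehicle. After a 16-18 h fast, livers were excised at day +14 and homogenized in 0.1 M Tris-HCl pH 7.2 with 1.15% KCl. Lipids were extracted from 25% w/v homogenate and reported as g/100 g wet liver ± SD; groups compared by ANOVA and Duncan's test.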

[5] = Effect of compound was measured on serum heparin-MnCl2 precipated ipoprotein Dawley rats at 0.4 mmol/kg dose(day+7).; type: functional
Summary of the method: (§5)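 Cholesterol-fed male Sprague-Dawley rats, n = 6 per group, given compound or 0.25% methylcellulose orally twice daily for 14 days, and fasted 16-18 h before each bleed (days -1, +4, +7, +10, +14). Heparin-MnCl2 precipitable lipoprotein cholesterol was taken as serum total cholesterol minus α-lipoprotein cholesterol. It is reported as a ratio to α-LP cholesterol ± SD. Analysis was ANOVA with repeated measures and Duncan's test.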

Rattus norvegicus [6] = test: Effect of compound was measured on serum total triglycerides in male Dawley rats at the dose of 0.4 mmol/kg (day+14).; type: functional, organism-based; summary of the method: as §2
Rattus norvegicus [7] = test: Effect of compound was measured on serum total cholesterol in male Dawley rats at the dose of 0.4 mmol/kg (day+10).; type: functional, organism-based; summary of the method: as §3
[8] = Effect of compound was measured on serum heparin-MnCl2 precipated ipoprotein Dawley rats at 0.4 mmol/kg dose(day+4).; type: functional; summary of the method: as §5
Rattus norvegicus [9] = test: Effect of compound was measured on serum total triglycerides in male Dawley rats at the dose of 0.4 mmol/kg (day-1).; type: functional, organism-based; summary of the method: as §2
[10] = Effect of compound was measured on serum heparin-MnCl2 precipated ipoprotein Dawley rats at 0.4 mmol/kg dose(day+14).; type: functional; summary of the method: as §5
Rattus norvegicus [11] = test: Effect of compound on liver TG levels in male Dawley rats at the dose of 0.4 mmol/kg; type: functional; design: unit: g/100 g wet liver; summary of the method: as §4
Rattus norvegicus [12] = test: Effect of compound was measured on serum total triglycerides in male Dawley rats at the dose of 0.4 mmol/kg (day+4).; type: functional, organism-based; summary of the method: as §2
Rattus norvegicus [13] = test: Effect of compound was measured on serum alpha-lipoprotein in male Dawley rats at the dose of 0.4 mmol/kg (day14).; type: functional, organism-based; summary of the method: as §1
Rattus norvegicus [14] = test: Effect of compound was measured on serum alpha-lipoprotein in male Dawley rats at the dose of 0.4 mmol/kg (day+4).; type: functional, organism-based; summary of the method: as §1
Rattus norvegicus [15] = test: Effect of compound was measured on serum alpha-lipoprotein in male Dawley rats at the dose of 0.4 mmol/kg (day+10).; type: functional, organism-based; summary of the method: as §1
Rattus norvegicus [16] = test: Effect of compound was measured on serum total triglycerides in male Dawley rats at the dose of 0.4 mmol/kg (day+7).; type: functional, organism-based; summary of the method: as §2
Rattus norvegicus [17] = test: Effect of compound was measured on serum total cholesterol in male Dawley rats at the dose of 0.4 mmol/kg (day+4).; type: functional, organism-based; summary of the method: as §3
[18] = Effect of compound was measured on serum heparin-MnCl2 precipated ipoprotein Dawley rats at 0.4 mmol/kg dose(day-1).; type: functional; summary of the method: as §5
[19] = Effect of compound was measured on serum heparin-MnCl2 precipated ipoprotein Dawley rats at 0.4 mmol/kg dose(day+10).; type: functional; summary of the method: as §5
[20] = Effect of compound on liver to body weight ratio in male Dawley rats at the dose of 0.4 mmol/kg; type: functional
Summary of the method: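 Male Sprague-Dawley rats (180-210 g) were kept on a cholesterol-rich diet and dosed orally twice daily for 14 days in 0.25% methylcellulose; vehicle controls received the same; n = 6 per group. After a 16-18 h fast, rats were exsanguinated at day +14. Livers were removed, rinsed in ice-cold buffer, blotted and weighed, and related to body weight. Data were analysed by repeated-measures ANOVA with Duncan's multiple range test.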

Rattus norvegicus [21] = test: Effect of compound was measured on serum total cholesterol in male Dawley rats at the dose of 0.4 mmol/kg (day+7).; type: functional, organism-based; summary of the method: as §3
Rattus norvegicus [22] = test: Effect of compound was measured on serum total cholesterol in male Dawley rats at the dose of 0.4 mmol/kg (day+14).; type: functional, organism-based; summary of the method: as §3
Rattus norvegicus [23] = test: Effect of compound was measured on serum alpha-lipoprotein in male Dawley rats at the dose of 0.4 mmol/kg (day-1).; type: functional, organism-based; summary of the method: as §1

Q: For `O=C1OC(c2ccc(Cl)cc2)C(=O)C1=O` (stereo unspecified), which alpha-lipoprotein cholesterol (Rattus norvegicus [1]) is on record?
A: Its alpha-lipoprotein cholesterol is 30.5 mg/dL.

Q: And the Serum total triglycerides (Rattus norvegicus [2])?
A: Its Serum total triglycerides is 151 mg/dL.

Q: And the serum total cholesterol (Rattus norvegicus [3])?
A: Its serum total cholesterol is 250 mg/dL.

Q: And the “Liver CH levels” value (Rattus norvegicus [4])?
A: Its value is 4.9.

Q: What about the Ratio [5] of the same compound?
A: The Ratio was 12.6.

Q: What about the Serum total triglycerides (Rattus norvegicus [6]) of the same compound?
A: Its Serum total triglycerides is 105 mg/dL.

Q: What about the serum total cholesterol (Rattus norvegicus [7]) of the same compound?
A: The serum total cholesterol was 356 mg/dL.

Q: What about the Ratio [8] of the same compound?
A: Its Ratio is 5.63.

Q: What about the Serum total triglycerides (Rattus norvegicus [9]) of the same compound?
A: The Serum total triglycerides was 268 mg/dL.

Q: And the Ratio [10]?
A: Its Ratio is 5.75.

Q: What about the “Liver TG” value (Rattus norvegicus [11]) of the same compound?
A: The value was 3.76.

Q: And the Serum total triglycerides (Rattus norvegicus [12])?
A: The Serum total triglycerides was 198 mg/dL.

Q: And the alpha-lipoprotein cholesterol (Rattus norvegicus [13])?
A: Its alpha-lipoprotein cholesterol is 34.2 mg/dL.

Q: What about the alpha-lipoprotein cholesterol (Rattus norvegicus [14]) of the same compound?
A: The alpha-lipoprotein cholesterol was 32 mg/dL.

Q: What about the alpha-lipoprotein cholesterol (Rattus norvegicus [15]) of the same compound?
A: The alpha-lipoprotein cholesterol was 29 mg/dL.

Q: What about the Serum total triglycerides (Rattus norvegicus [16]) of the same compound?
A: Its Serum total triglycerides is 164 mg/dL.

Q: What about the serum total cholesterol (Rattus norvegicus [17]) of the same compound?
A: Its serum total cholesterol is 205 mg/dL.

Q: What about the Ratio [18] of the same compound?
A: The Ratio was 5.76.

Q: And the Ratio [19]?
A: Its Ratio is 11.9.

Q: And the Ratio [20]?
A: The Ratio was 4.

Q: What about the serum total cholesterol (Rattus norvegicus [21]) of the same compound?
A: Its serum total cholesterol is 377 mg/dL.

Q: And the serum total cholesterol (Rattus norvegicus [22])?
A: Its serum total cholesterol is 217 mg/dL.

Q: And the alpha-lipoprotein cholesterol (Rattus norvegicus [23])?
A: Its alpha-lipoprotein cholesterol is 40.3 mg/dL.

Q: What does the source list for `CCOC(=O)C(C)(C)Oc1ccc(Cl)cc1` [CLOFIBRATE]?
A: alpha-lipoprotein cholesterol (Rattus norvegicus [1]): 52.7 mg/dL; Serum total triglycerides (Rattus norvegicus [2]): 196 mg/dL; serum total cholesterol (Rattus norvegicus [3]): 202 mg/dL; Liver CH levels (Rattus norvegicus [4]): 3.58; Ratio [5]: 3.12; Serum total triglycerides (Rattus norvegicus [6]): 155 mg/dL; serum total cholesterol (Rattus norvegicus [7]): 316 mg/dL; Ratio [8]: 2.54; Serum total triglycerides (Rattus norvegicus [9]): 266 mg/dL; Ratio [10]: 4.76; Liver TG (Rattus norvegicus [11]): 1.84; Serum total triglycerides (Rattus norvegicus [12]): 141 mg/dL; alpha-lipoprotein cholesterol (Rattus norvegicus [13]): 55 mg/dL; alpha-lipoprotein cholesterol (Rattus norvegicus [14]): 38.5 mg/dL; alpha-lipoprotein cholesterol (Rattus norvegicus [15]): 51.7 mg/dL; Serum total triglycerides (Rattus norvegicus [16]): 169 mg/dL; serum total cholesterol (Rattus norvegicus [17]): 127 mg/dL; Ratio [18]: 3.81; Ratio [19]: 4.89; Ratio [20]: 6.2; serum total cholesterol (Rattus norvegicus [21]): 209 mg/dL; serum total cholesterol (Rattus norvegicus [22]): 302 mg/dL; alpha-lipoprotein cholesterol (Rattus norvegicus [23]): 44.4 mg/dL
